Screens from PubChem BioAssay.
DSG3 Ab inh – human desmoglein-3 autoantibody binding inhibition. 310,000 tested, 0.48% active. binding (percent of control), % at 10 µM. P32926. DSG3-coupled beads, scFv-anti-DSG3-GFP binding, flow cytometry; active compounds read low;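 active = binding more than 3 SD below its plate's average and above zero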;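 note: hits lower antibody fragment binding to DSG3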
Target sequence (P32926 whole entry, looked up, the tested form may be a part): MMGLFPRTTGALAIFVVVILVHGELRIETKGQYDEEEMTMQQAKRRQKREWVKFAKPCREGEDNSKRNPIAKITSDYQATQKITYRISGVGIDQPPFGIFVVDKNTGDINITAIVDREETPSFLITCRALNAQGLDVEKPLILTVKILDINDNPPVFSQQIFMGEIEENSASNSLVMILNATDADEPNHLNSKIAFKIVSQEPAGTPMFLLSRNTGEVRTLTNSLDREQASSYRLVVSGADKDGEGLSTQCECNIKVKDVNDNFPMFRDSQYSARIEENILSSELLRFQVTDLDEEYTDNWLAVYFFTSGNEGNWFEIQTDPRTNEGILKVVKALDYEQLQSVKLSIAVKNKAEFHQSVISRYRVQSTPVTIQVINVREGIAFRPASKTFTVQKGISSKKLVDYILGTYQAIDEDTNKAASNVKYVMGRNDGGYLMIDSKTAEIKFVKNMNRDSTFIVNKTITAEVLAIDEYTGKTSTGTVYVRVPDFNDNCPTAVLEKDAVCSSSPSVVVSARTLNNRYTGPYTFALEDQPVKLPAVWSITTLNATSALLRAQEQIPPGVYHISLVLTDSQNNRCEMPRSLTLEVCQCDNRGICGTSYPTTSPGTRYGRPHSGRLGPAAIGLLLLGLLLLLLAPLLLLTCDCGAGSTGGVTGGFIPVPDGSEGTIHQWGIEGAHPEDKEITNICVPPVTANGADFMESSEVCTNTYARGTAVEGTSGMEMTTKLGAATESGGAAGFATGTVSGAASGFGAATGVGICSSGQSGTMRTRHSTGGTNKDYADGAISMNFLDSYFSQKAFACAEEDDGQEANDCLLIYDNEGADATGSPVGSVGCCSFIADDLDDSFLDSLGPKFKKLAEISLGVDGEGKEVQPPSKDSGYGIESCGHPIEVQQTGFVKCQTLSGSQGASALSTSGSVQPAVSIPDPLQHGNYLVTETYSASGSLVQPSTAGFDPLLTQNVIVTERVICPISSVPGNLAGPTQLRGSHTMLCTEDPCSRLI
SUMO1-SIM PPI – modulators of human SUMO1-mediated protein-protein interactions | P63165 | SUMO1 binding to a labelled peptide, TR-FRET, 1 h | inhibition, % at 20 µM | 360,000 tested, 0.33% active; in the data active = inhibition above about 37%
LMPTP inh – blocks human LMPTP phosphatase; P24666; recombinant LMPTP-A, OMFP fluorogenic substrate, fluorescence intensity; inhibition, % at 20 µM; 360,000 tested, 0.22% active;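 active = compounds that cut the enzyme signal by at least half of the control window in the single-dose screen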;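 note: plate controls were DMSO wells with enzyme plus substrate for no effect and substrate without enzyme for full effect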
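material = LMPTP-A | quantity = 0.625 nM enzyme | reagent = OMFP substrate, 400 µM final | buffer or medium = Bis-Tris pH 6.0, DTT, detergent | detection = endpoint fluorescence intensity from OMFP dephosphorylation | dosing = single 20 µM dose | read-out basis = % inhibition relative to no-enzyme and uninhibited control wells | control set = no-enzyme and uninhibited controls | timing = 50 min at room temperature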
Scp1 inh – blocks human Scp-1 phosphatase activity. Q9GZU7. Recombinant Scp1, phosphopeptide, malachite green phosphate absorbance. inhibition, % at 20 µM. 340,000 tested, 0.88% active. AID 493091;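 active = inhibition above about 50% at 20 µM, limit read from the data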;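 note: plate controls were DMSO wells with enzyme for no effect and wells lacking enzyme for full effect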
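Material: truncated SCP-1 phosphatase (76-261aa) / Buffer or medium: 50 mM Tris acetate pH 5.5, 0.005% Tween-20, 10 mM MgCl2 / Compound dosing: one concentration, 20 µM, with 1.0% DMSO / Incubation: 45 min room-temperature reaction, 5 min colour, 30 min stabiliser / Detection: colorimetric free-phosphate detection, absorbance 630 nm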
STEP block – blocks human striatal-enriched tyrosine phosphatase. P54829. recombinant STEP, OMFP fluorogenic substrate, fluorescence. inhibition, % at 20 µM. 360,000 tested, 0.25% active;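 active = inhibition at 20 µM, scaled per plate between control wells, above about 37%, limit read from the data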;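 note: 0% = DMSO with enzyme and substrate and 100% = substrate only without enzyme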
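System: STEP (striatal-enriched tyrosine phosphatase) enzyme, cell-free; medium: Bis-Tris pH 6.0 buffer with DTT, detergent; dosing: 20 µM, 1% DMSO; times: reaction 20 min, ambient temperature; detection: fluorescence, 480/540 nm; read-out basis: normalized % inhibition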
An asterisk follows results filed as active; . = no result shown. Hits are enriched below; roughly 1.7% of the tested compounds scored in any of these assays.

SMILES | DSG3 Ab inh | SUMO1-SIM PPI | LMPTP inh | Scp1 inh | STEP block
Fc1ccc2nc(C3CCCCN3Cc3nc(CC4CC4)no3)[nH]c2c1 (stereo not given) | 2.2* | -1 | -2 | 11 | 1
O=C(CSc1nnc2ccc(-c3ccccn3)nn12)Nc1cccc(F)c1 | 101 | -19 | -2 | . | -2
COC(=O)c1ccc(C(=O)Nc2ccc3nc(-c4ccncc4)[nH]c3c2)cc1 | 95 | 51* | 0 | -10 | 1
N#Cc1ccc(-c2c(-c3ccccc3)ncc3cc(F)ccc23)cc1 | 105 | -2 | 1 | 5 | 1
CC1CCN(S(=O)(=O)c2cn(CC(=O)Nc3cccc(C#N)c3)cn2)CC1 | . | -5 | -1 | 1 | 0
CCCN1CCN(C(=O)Cn2cnc3sc(C)c(S(=O)(=O)N4CCC(C)CC4)c3c2=O)CC1 | 106 | 48* | -1 | -6 | -2
CCOc1ccc2nc(N3C(=O)/C(=C/c4ccc(Cl)cc4)NC3=S)sc2c1 | 101 | 79* | 39 | 55* | 4
CCc1oc(C(=O)O)cc1COC | 100 | -1 | -2 | 66* | 0
N#C/C(=C\c1ccc(C(=O)O)cc1)c1nc2sc3c(c2c(=O)[nH]1)CCCC3 | 90 | 31 | 27 | 76* | -6
Nc1ccc(C(=O)N/N=C\c2cc(N=Nc3cccc4ccccc34)ccc2O)cc1 | . | 65* | 4 | 38 | 10
O=c1oc2cc(O)c(Cl)cc2c2ccccc12 | 107 | 4 | -34 | -4 | -2
Cc1cccc(N2C(=O)CC(Sc3nc(-c4ccccc4)c4cc(Cl)ccc4n3)C2=O)c1 (stereo not given) | 95 | 44* | 1 | -7 | -1
CC(OC(=O)C1CCN(S(=O)(=O)c2ccccc2C(F)(F)F)CC1)C(=O)N(C)Cc1ccccc1 (stereo not given) | . | -1 | 1 | -9 | 0
Cc1cccc(NC(=O)CNC(=O)CSc2nc(N)cc(N)n2)c1C | 92 | 0 | 6 | 1 | 7
C[n+]1ccccc1/C=C/c1ccc([N+](=O)[O-])cc1 | 95 | -46 | 1 | -2 | -1
O=C(O)C(CO)N=Cc1c(O)c2ccccc2oc1=O (stereo not given) | 105 | -1 | 7 | 9 | 10
CCc1ccc(CNC(=O)Cc2ccc(NC(=O)C3=C(C)OCCS3)cc2)cc1 | 98 | 2 | 6 | 85* | 2
O=C(CSc1ccc(-c2ccc3c(c2)OCO3)nn1)Nc1nccs1 | 95* | -2 | 1 | -5 | 0
Cc1cc(C(=O)N2CCN(S(C)(=O)=O)CC2)sc1-c1ccccc1 | 86* | -1 | -2 | 2 | 0
CC1=NN(c2ccccc2)C(=O)/C1=C/C=C/C=C/N(C)C | 99 | -122 | 33 | -5 | 17
CSc1nc(N(CCO)CCO)c2sc3nc(-c4ccco4)c4c(c3c2n1)CCC4 | . | 74* | 68* | 81* | 56*
COc1ccccc1NC(=O)Cn1nnc(-c2ccccc2NS(=O)(=O)c2ccccc2)n1 | 132 | 2 | 2 | -13 | -3
COc1ccc(CCn2c(O)cc3nn(-c4nc5ccccc5s4)c(=O)c-3c2C)cc1 | . | 14 | 53* | 62* | 11
Cc1[nH]n(-c2ccccc2)c(=O)c1N=Nc1cccc(S(=O)(=O)N2CCOCC2)c1 | 64* | -13 | 1 | -9 | 0
O=C1NC[C@@H](CCCCN2C[C@H](Cc3ccc(O)cc3)N(CCc3ccc(O)cc3)C(=O)C2=O)N(CCc2ccc(O)cc2)C1=O | . | 44* | 33 | . | .
SMILES | DSG3 Ab inh | SUMO1-SIM PPI | LMPTP inh | Scp1 inh | STEP block
O=C(NC(=S)Nc1ccc2oc(=O)ccc2c1)c1cc2ccccc2o1 | 111 | 75* | 8 | -7 | 4
O=C(c1ccco1)N1CCN(C(=O)c2ccco2)CC1 | . | 4 | -1 | . | 1
COc1cccc(CNc2nc(NCC3CC3)nc3ccsc23)c1OC | . | 2 | 60* | . | -2
Cn1cnc(C(=O)NCc2ccccc2)c1C(=O)NCc1ccccc1 | 70* | 7 | -1 | 4 | 0
CCn1cc(CN2CCN(CCc3ccccc3)C(CCO)C2)c(C)n1 (stereo not given) | 89 | -1 | 0 | -3 | 0
CC(=O)c1ccc(NC(=O)CSc2nc3nn(-c4ccccc4)c(=O)c-3c3n2CCCCC3)cc1 | 98 | -1 | 3 | -5 | -1
CCOCCCNC(=O)c1ccc(NC(=O)C2CCCO2)cc1 (stereo not given) | 102 | 1 | 0 | 2 | 1
CCNc1nc(NCC)n2c(SCC(=O)Nc3cccc(F)c3)nnc2n1 | 96 | 10 | 1 | 36 | 4
